Experimental data: ChEMBL document CHEMBL5653623 (J Pharmacol Exp Ther, 2015)
pIC50: −log10 of the molar value. The source made the active and inactive calls. The rule behind the calls is not given here.

What was measured:
[1] = molecular target: Leucine-rich repeat serine/threonine-protein kinase 2 (Mus musculus) (UniProt Q5S006); assay: In vivo inhibition of LRRK2 in C57Bl/6 mouse kidney assessed as total LRRK2 protein level administered for 11 days and measured after 4 hrs by Western blotting analysis; type: functional, organism-based; conditions: dose 3-120 mg/kg, time 11.0 day
Procedure, shortened: (§1)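 Same 11-day in-diet design in male C57Bl/6 mice: 3-120 mg/kg/day or untreated diet, killed 4, 8 or 24 h after dark-cycle onset, n = 5 per group. Kidneys dissected for Western blot of pSer935 and total LRRK2, with total LRRK2 detected by MJFF-2 antibody.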

[2] = Unbound brain concentration in C57Bl/6 mouse administered for 11 days and measured after 24 hrs; type: ADME, tissue-based; conditions: in vivo, 264 h, time 11 day
Procedure, shortened: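 Male C57Bl/6 mice, singly housed on a reversed 12 h light cycle, were fed diet formulated to give 3, 10, 30, 60 or 120 mg/kg/day (assumes 3 g/day intake) or untreated diet for 11 days. Body weight and food intake were monitored. Spontaneous locomotion and rearing were recorded over 60 min. On day 11, mice were euthanized 4, 8 or 24 h after dark onset and plasma and brain drug levels measured; n = 5 per group.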

[3] = test system: Mus musculus; assay: Effect on food intake in MitoPark mouse at 30 mg/kg administered for 15 weeks; type: functional, organism-based
Procedure, shortened: (§2)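 MitoPark mice, 5 weeks old, were allocated by baseline 60-min LMA to untreated diet or diet targeting 30 mg/kg/day (reformulated every 3 weeks). Wild-type littermates received vehicle diet. Body weight and food intake were recorded weekly. 60-min LMA (distance, rearing) was run at 8, 11, 14 and 17 weeks of age.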

[4] = test system: Mus musculus; assay: Effect on behavioral phenotype in 8 weeks old MitoPark mouse assessed as rearing behavior at 30 mg/kg/day administered for 3 weeks and measured after 60 mins; type: functional, organism-based; procedure, shortened: as §2
[5] = test system: Mus musculus; assay: Effect on behavioral changes in 14 weeks old MitoPark mouse striatum assessed as TH level at 30 mg/kg/day by […] relative to control; type: functional
Procedure, shortened: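 Striatal protein (20 μg) from diet-treated MitoPark and wild-type mice was denatured at 70 °C for 10 min and run on 3-8% Tris-acetate gels. Blots were probed with anti-tyrosine hydroxylase and anti-GAPDH overnight at 4 °C, then an HRP secondary. TH is expressed as % of control.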

[6] = Unbound brain concentration in C57Bl/6 mouse at 30 mg/kg, po administered for 1 hr; type: ADME, organism-based; conditions: in vivo
[7] = Cmax in C57Bl/6 mouse at 10 mg/kg, po measured after 480 mins by LC-MS/MS analysis; type: ADME, organism-based; conditions: in vivo
Procedure, shortened: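 Male C57Bl/6 mice (20-25 g) given a single IV dose (2 mg/kg) or oral dose (10 mg/kg). Blood was sampled at 5, 15, 30, 60, 120, 240, 360 and 480 min and plasma prepared by centrifugation. Plasma drug levels were measured by LC/MS/MS. Values are mean (CV%), N=3.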

[8] = molecular target: Leucine-rich repeat serine/threonine-protein kinase 2 (Mus musculus) (UniProt Q5S006); assay: In vivo inhibition of LRRK2 in C57Bl/6 mouse kidney assessed as reduction in pSer935 LRRK2 administered for 11 days by Western blotting analysis; type: functional, organism-based; conditions: time 11.0 day; procedure, shortened: as §1
[9] = Inhibition of adenosine transporter (unknown origin); set-up: species or system Homo sapiens
Procedure, shortened: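 Radioligand binding selectivity screen was run at 10 μM, mean of three determinations. Where inhibition exceeded 50%, full concentration-displacement curves were run in triplicate and IC50 was obtained by nonlinear least-squares regression.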

[10] = molecular target: T1, Dual specificity protein kinase TTK (Homo sapiens, UniProt P33981); assay: Inhibition of TTK (unknown origin)
T1 sequence (P33981 whole entry): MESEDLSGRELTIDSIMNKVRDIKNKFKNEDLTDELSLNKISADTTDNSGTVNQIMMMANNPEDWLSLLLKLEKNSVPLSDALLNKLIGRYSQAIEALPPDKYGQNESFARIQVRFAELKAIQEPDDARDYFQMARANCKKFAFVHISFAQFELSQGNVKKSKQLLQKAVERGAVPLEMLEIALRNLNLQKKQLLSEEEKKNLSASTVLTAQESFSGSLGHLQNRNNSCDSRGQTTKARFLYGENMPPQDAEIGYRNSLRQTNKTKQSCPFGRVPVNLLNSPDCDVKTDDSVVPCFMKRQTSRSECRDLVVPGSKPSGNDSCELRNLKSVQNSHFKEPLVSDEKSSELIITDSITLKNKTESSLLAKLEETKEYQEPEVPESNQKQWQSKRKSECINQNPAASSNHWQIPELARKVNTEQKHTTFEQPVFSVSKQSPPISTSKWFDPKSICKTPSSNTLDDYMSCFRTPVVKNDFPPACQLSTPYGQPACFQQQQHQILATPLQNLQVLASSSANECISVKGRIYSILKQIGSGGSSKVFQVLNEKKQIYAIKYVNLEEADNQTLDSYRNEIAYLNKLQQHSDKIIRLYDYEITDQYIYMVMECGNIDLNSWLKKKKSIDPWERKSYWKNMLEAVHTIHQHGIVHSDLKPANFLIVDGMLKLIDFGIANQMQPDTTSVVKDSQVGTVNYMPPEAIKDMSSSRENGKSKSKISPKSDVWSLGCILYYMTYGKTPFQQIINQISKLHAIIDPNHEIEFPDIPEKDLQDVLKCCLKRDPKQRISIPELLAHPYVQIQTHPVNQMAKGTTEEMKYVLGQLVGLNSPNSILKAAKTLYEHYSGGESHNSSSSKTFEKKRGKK

Leucine-rich repeat serine/threonine-protein kinase 2 (Mus musculus), sequence (Q5S006 whole entry): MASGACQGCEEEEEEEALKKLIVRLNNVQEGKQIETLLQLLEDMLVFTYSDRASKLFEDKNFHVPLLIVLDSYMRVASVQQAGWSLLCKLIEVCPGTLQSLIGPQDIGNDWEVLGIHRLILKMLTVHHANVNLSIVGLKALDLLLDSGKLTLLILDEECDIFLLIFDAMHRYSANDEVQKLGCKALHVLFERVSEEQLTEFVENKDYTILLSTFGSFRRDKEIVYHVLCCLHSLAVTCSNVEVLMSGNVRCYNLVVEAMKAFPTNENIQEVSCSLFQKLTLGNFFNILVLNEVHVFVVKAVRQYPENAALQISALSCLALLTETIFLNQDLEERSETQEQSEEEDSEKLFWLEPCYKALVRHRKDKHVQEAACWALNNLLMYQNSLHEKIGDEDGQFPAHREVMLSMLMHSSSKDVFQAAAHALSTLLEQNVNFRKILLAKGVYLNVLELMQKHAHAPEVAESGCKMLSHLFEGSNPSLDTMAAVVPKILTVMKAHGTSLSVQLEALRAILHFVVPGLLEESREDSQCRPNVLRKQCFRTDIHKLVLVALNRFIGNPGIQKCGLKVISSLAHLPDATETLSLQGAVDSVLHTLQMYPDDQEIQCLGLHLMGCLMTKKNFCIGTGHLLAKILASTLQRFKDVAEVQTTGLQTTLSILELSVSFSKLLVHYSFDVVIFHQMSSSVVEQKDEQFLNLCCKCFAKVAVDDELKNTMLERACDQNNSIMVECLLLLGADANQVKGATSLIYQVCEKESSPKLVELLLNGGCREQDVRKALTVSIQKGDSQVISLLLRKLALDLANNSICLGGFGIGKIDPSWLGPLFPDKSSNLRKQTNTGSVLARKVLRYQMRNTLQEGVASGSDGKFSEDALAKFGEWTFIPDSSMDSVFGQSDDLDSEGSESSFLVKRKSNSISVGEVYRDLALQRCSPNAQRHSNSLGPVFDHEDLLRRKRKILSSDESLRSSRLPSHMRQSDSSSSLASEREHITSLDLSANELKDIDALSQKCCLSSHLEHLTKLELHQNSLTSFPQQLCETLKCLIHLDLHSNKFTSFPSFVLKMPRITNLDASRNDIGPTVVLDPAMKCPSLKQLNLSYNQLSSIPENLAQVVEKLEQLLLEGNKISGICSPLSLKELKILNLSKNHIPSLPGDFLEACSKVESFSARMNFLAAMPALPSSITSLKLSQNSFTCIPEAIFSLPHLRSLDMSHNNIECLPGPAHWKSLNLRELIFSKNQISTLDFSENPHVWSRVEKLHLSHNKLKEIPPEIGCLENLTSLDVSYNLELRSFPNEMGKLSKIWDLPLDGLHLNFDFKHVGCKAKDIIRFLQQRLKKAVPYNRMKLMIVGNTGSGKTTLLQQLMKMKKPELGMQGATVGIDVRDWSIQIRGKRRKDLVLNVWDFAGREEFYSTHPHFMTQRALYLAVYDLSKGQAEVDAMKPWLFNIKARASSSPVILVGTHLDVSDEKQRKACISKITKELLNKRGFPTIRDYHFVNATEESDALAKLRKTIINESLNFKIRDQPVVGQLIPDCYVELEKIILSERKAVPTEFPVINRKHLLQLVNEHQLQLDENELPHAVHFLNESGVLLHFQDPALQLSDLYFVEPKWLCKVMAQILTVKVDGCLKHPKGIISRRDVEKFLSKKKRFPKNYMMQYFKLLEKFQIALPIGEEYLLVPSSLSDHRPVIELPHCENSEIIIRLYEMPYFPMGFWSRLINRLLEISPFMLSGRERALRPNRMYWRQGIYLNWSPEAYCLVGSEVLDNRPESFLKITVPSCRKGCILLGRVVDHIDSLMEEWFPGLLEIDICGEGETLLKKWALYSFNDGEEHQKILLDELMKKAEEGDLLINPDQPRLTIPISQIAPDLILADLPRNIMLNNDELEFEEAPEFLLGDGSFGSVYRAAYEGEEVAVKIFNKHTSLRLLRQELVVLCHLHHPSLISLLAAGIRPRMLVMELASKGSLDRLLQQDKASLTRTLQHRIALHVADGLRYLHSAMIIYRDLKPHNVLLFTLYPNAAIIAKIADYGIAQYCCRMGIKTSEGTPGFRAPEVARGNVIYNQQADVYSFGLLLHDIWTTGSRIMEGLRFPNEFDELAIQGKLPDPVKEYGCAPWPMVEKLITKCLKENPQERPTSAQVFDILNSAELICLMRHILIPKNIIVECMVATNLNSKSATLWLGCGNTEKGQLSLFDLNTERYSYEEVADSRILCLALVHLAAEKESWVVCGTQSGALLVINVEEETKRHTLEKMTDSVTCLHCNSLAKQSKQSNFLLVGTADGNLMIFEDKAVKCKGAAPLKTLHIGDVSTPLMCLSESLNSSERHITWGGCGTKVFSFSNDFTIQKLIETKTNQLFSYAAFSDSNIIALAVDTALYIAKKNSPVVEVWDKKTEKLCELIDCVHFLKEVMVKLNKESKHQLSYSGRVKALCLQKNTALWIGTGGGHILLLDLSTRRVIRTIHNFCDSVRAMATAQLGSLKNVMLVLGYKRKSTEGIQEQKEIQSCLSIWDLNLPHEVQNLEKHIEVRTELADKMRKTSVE

inhibition [1]: Dose-Dependent Effect | Drug uptake(free) [2]: Active | Drug uptake(free) [6]: 91.8 nM | Cmax [7]: 298 nM | inhibition [8]: Active | pIC50 [9]: 5.01 | pIC50 [10]: 6.03
SMILES: C[C@@H]1CN(c2cc(-c3n[nH]c4ccc(OC5(C)CC5)cc34)ncn2)C[C@H](C)O1 [MLi-2]
Activity [3]: inactive | Activity [4]: Active | Activity [5]: 42.6%
